Source: ChEMBL document CHEMBL4387708, “Enhancement of Benzothiazoles as Pteridine Reductase-1 Inhibitors for the Treatment of Trypanosomatidic Infections” (J Med Chem, 2019)
Activity calls are given as the source filed them. The calls are words filed in the database; no cut-off is given here.

Assays:
[1] = test system: Trypanosoma cruzi; experiment: Growth inhibition of trypomastigote form of Trypanosoma cruzi Y infected in human U2OS cells at 50 uM measured after 72 hrs by DRAQ5 DNA dye based confocal microscopic analysis relative to control; type: organism-based; conditions: for inhibition at 50 µM: Trypanosoma cruzi, Y, U2OS, read-out: GI; for growth inhibition (GI): trypanosoma cruzi, 50 µM
[2] = biological target: Cytochrome P450 3A4 (Homo sapiens, UniProt P08684); experiment: Inhibition of human CYP3A4 expressed in baculovirus infected insect cells using beetle D-luciferin as substrate preincubated for 30 mins followed by NADPH addition and measured after 30 mins by CYP450-Glo assay
Cytochrome P450 3A4, sequence (P08684 whole entry): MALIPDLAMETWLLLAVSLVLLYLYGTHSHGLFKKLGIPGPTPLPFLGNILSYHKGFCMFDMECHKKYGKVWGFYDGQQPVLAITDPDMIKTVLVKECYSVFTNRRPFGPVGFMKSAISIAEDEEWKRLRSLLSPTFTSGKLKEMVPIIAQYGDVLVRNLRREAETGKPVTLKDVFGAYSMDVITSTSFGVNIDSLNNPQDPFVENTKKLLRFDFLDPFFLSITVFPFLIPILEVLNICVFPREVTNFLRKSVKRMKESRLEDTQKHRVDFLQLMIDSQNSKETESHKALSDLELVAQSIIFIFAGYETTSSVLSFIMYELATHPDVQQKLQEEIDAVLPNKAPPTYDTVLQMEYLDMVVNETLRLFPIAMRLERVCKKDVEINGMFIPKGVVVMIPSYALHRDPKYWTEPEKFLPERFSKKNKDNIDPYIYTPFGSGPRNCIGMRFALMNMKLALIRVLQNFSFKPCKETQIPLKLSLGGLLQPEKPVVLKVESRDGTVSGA

[3] = Cytotoxicity against human THP1 cells after 72 hrs by MTT assay; type: cell-based, THP-1; conditions: read-out: NOAEL
[4] = biological target: T1, Pteridine reductase 1 (Leishmania major, UniProt Q01782); experiment: Inhibition of Leishmania major pteridine reductase 1 using di-hydrobiopterine as substrate in presence of NADPH
T1 sequence (Q01782 whole entry): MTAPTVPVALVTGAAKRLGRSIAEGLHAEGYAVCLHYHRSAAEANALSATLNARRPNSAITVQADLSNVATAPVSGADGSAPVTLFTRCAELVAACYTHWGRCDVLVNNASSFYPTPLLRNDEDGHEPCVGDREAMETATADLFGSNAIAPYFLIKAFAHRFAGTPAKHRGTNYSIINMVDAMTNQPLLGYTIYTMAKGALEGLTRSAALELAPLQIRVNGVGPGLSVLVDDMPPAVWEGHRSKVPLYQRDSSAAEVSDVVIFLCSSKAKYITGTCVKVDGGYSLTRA
Outline: (§1)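 Photometric PTR1 assay with NADPH and dihydrobiopterin substrate. H₄B formation is coupled non-enzymatically to cytochrome c reduction, read as signal increase at 550 nm.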

[5] = biological target: T2, Pteridine reductase 1 (Leishmania major) (UniProt Q01782); experiment: Inhibition of Leishmania major pteridine reductase 1 at 50 uM using di-hydrobiopterine as substrate in presence of NADPH relative to control; outline: as §1
T2 sequence (whole entry): T1 sequence (Q01782 whole entry)

[6] = biological target: T3, Cytochrome P450 1A2 (Homo sapiens, UniProt P05177); experiment: Inhibition of human CYP1A2 expressed in baculovirus infected insect cells using beetle D-luciferin as substrate preincubated for 30 mins followed by NADPH addition and measured after 30 mins by CYP450-Glo assay
T3 sequence (P05177 whole entry): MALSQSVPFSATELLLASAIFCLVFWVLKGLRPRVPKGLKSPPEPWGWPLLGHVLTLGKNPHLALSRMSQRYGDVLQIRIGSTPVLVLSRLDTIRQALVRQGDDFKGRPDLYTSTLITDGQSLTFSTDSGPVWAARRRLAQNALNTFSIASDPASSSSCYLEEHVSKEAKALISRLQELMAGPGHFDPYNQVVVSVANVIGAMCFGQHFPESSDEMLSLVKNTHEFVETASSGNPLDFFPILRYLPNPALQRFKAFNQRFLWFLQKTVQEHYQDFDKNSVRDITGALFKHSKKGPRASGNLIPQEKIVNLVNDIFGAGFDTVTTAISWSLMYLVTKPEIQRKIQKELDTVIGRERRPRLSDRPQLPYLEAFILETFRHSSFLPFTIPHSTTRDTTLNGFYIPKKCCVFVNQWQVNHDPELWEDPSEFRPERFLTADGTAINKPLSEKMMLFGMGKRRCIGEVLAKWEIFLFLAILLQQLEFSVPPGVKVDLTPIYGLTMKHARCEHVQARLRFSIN

[7] = biological target: Voltage-gated inwardly rectifying potassium channel KCNH2 (Homo sapiens, UniProt Q12809); experiment: Displacement of Tracer Red from human ERG by fluorescence polarization assay
Voltage-gated inwardly rectifying potassium channel KCNH2, sequence (Q12809 whole entry): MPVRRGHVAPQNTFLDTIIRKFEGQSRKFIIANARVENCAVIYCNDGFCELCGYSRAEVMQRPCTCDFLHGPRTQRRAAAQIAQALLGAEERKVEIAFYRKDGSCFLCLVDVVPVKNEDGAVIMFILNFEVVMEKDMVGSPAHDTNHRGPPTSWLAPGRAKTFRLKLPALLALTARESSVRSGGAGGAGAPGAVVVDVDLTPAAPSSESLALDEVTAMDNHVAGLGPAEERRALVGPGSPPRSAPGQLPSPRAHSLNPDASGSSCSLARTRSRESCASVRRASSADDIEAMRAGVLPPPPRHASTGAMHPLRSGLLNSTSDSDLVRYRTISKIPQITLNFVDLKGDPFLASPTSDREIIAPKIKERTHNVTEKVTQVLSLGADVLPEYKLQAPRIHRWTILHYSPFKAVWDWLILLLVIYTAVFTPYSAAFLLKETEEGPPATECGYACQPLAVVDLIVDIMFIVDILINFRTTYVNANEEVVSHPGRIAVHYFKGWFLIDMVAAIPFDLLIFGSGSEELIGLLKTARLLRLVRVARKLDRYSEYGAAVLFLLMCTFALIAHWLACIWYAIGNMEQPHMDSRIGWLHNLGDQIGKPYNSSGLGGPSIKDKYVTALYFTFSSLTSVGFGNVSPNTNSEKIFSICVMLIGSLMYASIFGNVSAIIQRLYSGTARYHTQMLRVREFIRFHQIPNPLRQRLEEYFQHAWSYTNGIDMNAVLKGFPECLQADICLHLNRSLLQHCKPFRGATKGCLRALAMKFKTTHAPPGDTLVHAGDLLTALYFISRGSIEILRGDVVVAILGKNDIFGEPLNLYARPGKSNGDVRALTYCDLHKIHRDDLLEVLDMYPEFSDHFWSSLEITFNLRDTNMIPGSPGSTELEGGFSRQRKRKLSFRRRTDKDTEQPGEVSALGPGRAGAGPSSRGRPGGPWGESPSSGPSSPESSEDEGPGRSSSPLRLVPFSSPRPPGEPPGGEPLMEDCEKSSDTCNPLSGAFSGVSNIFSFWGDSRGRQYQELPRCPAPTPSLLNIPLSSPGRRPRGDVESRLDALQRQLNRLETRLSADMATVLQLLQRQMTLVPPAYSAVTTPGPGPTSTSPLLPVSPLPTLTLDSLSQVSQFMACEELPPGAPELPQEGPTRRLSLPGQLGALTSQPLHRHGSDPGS

[8] = Cytotoxicity against human U2OS cells assessed as reduction in cell number; type: cell-based
[9] = biological target: Cytochrome P450 2D6 (Homo sapiens, UniProt P10635); experiment: Inhibition of human CYP2D6 expressed in baculovirus infected insect cells using beetle D-luciferin as substrate preincubated for 30 mins followed by NADPH addition and measured after 30 mins by CYP450-Glo assay
Cytochrome P450 2D6, sequence (P10635 whole entry): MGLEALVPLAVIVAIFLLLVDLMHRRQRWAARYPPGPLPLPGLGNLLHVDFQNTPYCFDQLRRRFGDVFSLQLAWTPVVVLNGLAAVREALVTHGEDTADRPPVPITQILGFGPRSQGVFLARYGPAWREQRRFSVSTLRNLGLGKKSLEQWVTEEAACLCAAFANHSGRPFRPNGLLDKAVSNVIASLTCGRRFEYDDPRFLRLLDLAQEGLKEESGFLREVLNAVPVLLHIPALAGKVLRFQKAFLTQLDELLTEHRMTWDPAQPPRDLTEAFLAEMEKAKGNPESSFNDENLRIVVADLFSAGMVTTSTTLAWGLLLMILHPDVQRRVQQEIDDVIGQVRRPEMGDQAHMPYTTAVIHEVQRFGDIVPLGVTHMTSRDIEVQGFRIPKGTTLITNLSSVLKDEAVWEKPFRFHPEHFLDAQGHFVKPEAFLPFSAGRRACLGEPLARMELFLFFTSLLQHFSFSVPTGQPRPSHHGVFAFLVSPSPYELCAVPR

[10] = Inhibition of N-terminal His-tagged Trypanosoma brucei pteridine reductase 1 using di-hydrobiopterine as substrate measured at 1 min interval for 50 mins in presence of NADPH; outline: as §1
[11] = Cytotoxicity against human A549 cells after 48 hrs by Celltiter-glo assay; type: cell-based
[12] = Mitochondrial toxicity in human 786-O cells measured after 6 hrs by MitoTracker Red chloromethyl-X-rosamine based assay; type: cell-based, 786-0
[13] = test system: Trypanosoma brucei; experiment: Inhibition of N-terminal His-tagged Trypanosoma brucei pteridine reductase 1 at 50 uM using di-hydrobiopterine as substrate measured at 1 min interval for 50 mins in presence of NADPH relative to control; outline: as §1
[14] = Selectivity ratio of IC50 for Leishmania major pteridine reductase 1 to IC50 for N-terminal His-tagged Trypanosoma brucei pteridine reductase 1
[15] = biological target: Cytochrome P450 2C19 (Homo sapiens, UniProt P33261); experiment: Inhibition of human CYP2C19 expressed in baculovirus infected insect cells using beetle D-luciferin as substrate preincubated for 30 mins followed by NADPH addition and measured after 30 mins by CYP450-Glo assay
Cytochrome P450 2C19, sequence (P33261 whole entry): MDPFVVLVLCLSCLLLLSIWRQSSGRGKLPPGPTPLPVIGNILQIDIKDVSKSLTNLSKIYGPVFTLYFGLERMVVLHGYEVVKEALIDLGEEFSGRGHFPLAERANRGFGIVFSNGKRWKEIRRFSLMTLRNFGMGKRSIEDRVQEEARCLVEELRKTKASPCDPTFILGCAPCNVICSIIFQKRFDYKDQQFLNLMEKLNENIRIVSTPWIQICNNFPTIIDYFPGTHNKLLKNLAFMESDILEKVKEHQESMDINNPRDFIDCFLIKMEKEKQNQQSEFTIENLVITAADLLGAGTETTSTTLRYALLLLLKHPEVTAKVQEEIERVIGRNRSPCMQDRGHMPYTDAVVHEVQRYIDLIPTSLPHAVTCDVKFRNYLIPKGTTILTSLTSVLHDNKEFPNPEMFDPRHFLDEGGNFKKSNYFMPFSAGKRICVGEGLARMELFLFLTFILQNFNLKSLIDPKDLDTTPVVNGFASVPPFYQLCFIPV

[16] = biological target: Cytochrome P450 2C9 (Homo sapiens, UniProt P11712); experiment: Inhibition of human CYP2C9 expressed in baculovirus infected insect cells using beetle D-luciferin as substrate preincubated for 30 mins followed by NADPH addition and measured after 30 mins by CYP450-Glo assay
Cytochrome P450 2C9, sequence (P11712 whole entry): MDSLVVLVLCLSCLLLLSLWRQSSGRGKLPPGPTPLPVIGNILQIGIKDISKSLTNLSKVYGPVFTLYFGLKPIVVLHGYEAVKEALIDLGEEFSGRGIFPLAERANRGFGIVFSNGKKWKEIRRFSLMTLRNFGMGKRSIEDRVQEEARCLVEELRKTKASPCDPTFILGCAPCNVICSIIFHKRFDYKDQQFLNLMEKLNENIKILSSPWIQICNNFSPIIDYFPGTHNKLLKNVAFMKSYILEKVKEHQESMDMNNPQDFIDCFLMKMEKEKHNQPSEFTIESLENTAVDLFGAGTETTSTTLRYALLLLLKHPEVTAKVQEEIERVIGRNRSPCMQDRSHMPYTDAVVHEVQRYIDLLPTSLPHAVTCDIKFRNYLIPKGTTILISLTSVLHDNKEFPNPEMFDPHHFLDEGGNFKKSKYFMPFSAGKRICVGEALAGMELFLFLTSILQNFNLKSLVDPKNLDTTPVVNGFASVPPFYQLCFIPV

[17] = test system: Leishmania infantum; experiment: Growth inhibition of luciferase expressing Leishmania infantum axenic amastigotes infected in human THP1 cells at 10 uM measured after 72 hrs by steady-glo luminescence assay relative to control; type: organism-based; conditions: for growth inhibition (GI): leishmania infantum, 72 h, 10 µM; for inhibition at 10 µM: Leishmania infantum, THP-1, 72 h, read-out: GI
[18] = test system: Trypanosoma brucei; experiment: Growth inhibition of Trypanosoma brucei bloodstream forms at 10 uM measured after 72 hrs by resazurin-based fluorescence assay relative to control; type: organism-based; conditions: Trypanosoma brucei, read-out: GI

Structure (SMILES) | inhibition at 50 µM [1] | IC50 [2] | MNTC at 72 h [3] | IC50 ([4]; read-out: IC50) | inhibition [5] | IC50 [6] | IC50 [7] | GI50 [8] | IC50 [9] | IC50 [10] | GI50 at 48 h [11] | IC50 at 6 h [12] | inhibition [13] | Ratio IC50 [14] | IC50 [15] | IC50 [16] | growth inhibition (GI) [17] | inhibition at 10 µM [18] | growth inhibition (GI) [1] | also measured
Nc1nc2c(C(=O)NCc3ccccc3)cc(O)c(O)c2s1 | 5.85% | < 10 µM | > 25 µM | 30.1 µM | > 60% | > 25 µM | > 25 µM | > 25 µM | < 10 µM | 30.9 µM | 10 to 25 µM | 10 to 25 µM | > 60% | 2 to 100 | > 25 µM | > 25 µM | Non-Toxic | 15% | – | –
Nc1nc2ccc(C(=O)NC(c3ccccc3)c3ccccc3)cc2s1 | 37.8% | < 10 µM | > 25 µM | 88.5 µM | > 60% | > 25 µM | > 25 µM | > 25 µM | < 10 µM | 18.5 µM | > 25 µM | > 25 µM | > 60% | 2 to 100 | < 10 µM | < 10 µM | – | 10% | – | inhibition at 10 µM [17]: 15%
CS(=O)(=O)c1ccc2nc(N)sc2c1 | 17.4% | > 25 µM | > 25 µM | 32.9 µM | > 60% | > 25 µM | > 25 µM | > 25 µM | > 25 µM | 34.2 µM | > 25 µM | > 25 µM | > 60% | 2 to 100 | > 25 µM | > 25 µM | Non-Toxic | 17% | – | –
Nc1nc2ccc(C(=O)NCc3ccc(Cl)c(Cl)c3)cc2s1 | – | < 10 µM | > 25 µM | 15.3 µM | > 60% | > 25 µM | > 25 µM | > 25 µM | < 10 µM | 5.4 µM | > 25 µM | < 10 µM | > 60% | 2 to 100 | < 10 µM | > 25 µM | – | 5% | Non-Toxic | inhibition at 10 µM [17]: 5%
Nc1nc2ccc(C(=O)N(Cc3ccccc3)Cc3ccc(Cl)c(Cl)c3)cc2s1 | 62.1% | < 10 µM | > 25 µM | – | inactive | > 25 µM | > 25 µM | > 25 µM | < 10 µM | 12 µM | > 25 µM | 10 to 25 µM | > 60% | 2 to 100 | < 10 µM | < 10 µM | Non-Toxic | 26% | – | IC50 [4]: Not Active
Nc1nc2c(C(=O)N(Cc3ccccc3)Cc3ccc(Cl)c(Cl)c3)cc(O)c(O)c2s1 | – | < 10 µM | 10 to 25 µM | 15.2 µM | > 60% | < 10 µM | < 10 µM | 10 to 25 µM | < 10 µM | 11.4 µM | > 25 µM | > 25 µM | > 60% | 2 to 100 | 10 to 25 µM | < 10 µM | Non-Toxic | 25% | Non-Toxic | –
COC(=O)c1ccc(CNC(=O)c2ccc3nc(N)sc3c2)cc1 | – | > 25 µM | > 25 µM | 36 µM | > 60% | > 25 µM | > 25 µM | > 25 µM | > 25 µM | 16.5 µM | > 25 µM | > 25 µM | > 60% | 2 to 100 | > 25 µM | 10 to 25 µM | Non-Toxic | 16% | Non-Toxic | –
Nc1nc2ccc(C(=O)NCc3ccccc3N)cc2s1 | 6.1% | 10 to 25 µM | > 25 µM | 64.7 µM | > 60% | > 25 µM | > 25 µM | > 25 µM | 10 to 25 µM | 13.9 µM | > 25 µM | > 25 µM | > 60% | 2 to 100 | > 25 µM | > 25 µM | Non-Toxic | 8% | – | –
